This is an account of results in ChEMBL document CHEMBL1157626, “A concise synthesis of 1,4-dihydro-[1,4]diazepine-5,7-dione, a novel 7-TM receptor ligand core structure with melanocortin receptor agonist activity” (Bioorg Med Chem, 2010).

pEC50: −log10 of the molar value. Bounds are passed on as bounds.

Common to all, as to assay type: functional, cell-based
The target in assay [1] is T1, Melanocortin receptor 4 (Homo sapiens, UniProt P32245). Description: Agonist activity at human MC4R expressed in CHO cells after 4 hrs by luciferase reporter gene assay. As to conditions: for EC50: read-out: pEC50 (converted); for pEC50: read-out: EC50. An outline of the steps:
(§1)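 CHO-6xCRE-luc+ cells expressing the human receptor, plated at 4000 cells/well in DMEM/F12 with 10% FBS 48 h before assay. Switched to serum-free medium 16 h before compound addition, then incubated 4 h at 37 °C. Luciferase read after 10 min dark adaptation. Activity expressed as % of fold stimulation by 1 × 10^-7 M NDP-aMSH (duplicate control wells).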

Assay [2] addresses T1, Melanocortin receptor 4. Description: Agonist activity at human MC4R expressed in CHO cells after 4 hrs by luciferase reporter gene assay relative to alpha-melanocyte stimulating hormone. An outline of the steps: as §1
(In a reporter assay the amount or activity of a reporter protein is the signal.)

The target in assay [3] is T2, Melanocyte-stimulating hormone receptor (Homo sapiens, UniProt Q01726). Description: Agonist activity at human MC1R expressed in CHO cells after 4 hrs by luciferase reporter gene assay. The note with it: for EC50: read-out: pEC50 (converted); for pEC50: read-out: EC50. The method in brief:
as §1
Target sequence in this assay (Q01726 whole entry): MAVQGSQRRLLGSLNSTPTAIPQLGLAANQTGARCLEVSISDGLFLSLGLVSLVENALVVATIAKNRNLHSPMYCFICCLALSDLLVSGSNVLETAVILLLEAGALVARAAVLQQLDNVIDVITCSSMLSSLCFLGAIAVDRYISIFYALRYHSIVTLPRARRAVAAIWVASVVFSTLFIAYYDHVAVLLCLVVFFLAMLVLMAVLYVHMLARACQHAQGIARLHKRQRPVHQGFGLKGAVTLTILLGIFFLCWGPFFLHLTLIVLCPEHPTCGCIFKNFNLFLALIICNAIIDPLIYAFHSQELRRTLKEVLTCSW

Assay [4] has as its target T2, Melanocyte-stimulating hormone receptor. Put plainly: Agonist activity at human MC1R expressed in CHO cells after 4 hrs by luciferase reporter gene assay relative to alpha-melanocyte stimulating hormone. More on the design: concentration or dose not given beside the values. An outline of the steps: as §1
Target sequence in this assay (Q01726 whole entry, looked up): as the sequence (Q01726 whole entry) above
Assay [5] concerns the target T1, Melanocortin receptor 4. Put plainly: Agonist activity at human MC4R expressed in CHO cells at 10 uM after 4 hrs by luciferase reporter gene assay relative to alpha-melanocyte stimulating hormone. The method in brief: as §1
Assay [6] has as its target T2, Melanocyte-stimulating hormone receptor. Put plainly: Agonist activity at human MC1R expressed in CHO cells at 10 uM after 4 hrs by luciferase reporter gene assay relative to alpha-melanocyte stimulating hormone. The method in brief: as §1
Target sequence in this assay (Q01726 whole entry, looked up): as the sequence (Q01726 whole entry) above

T1 sequence (P32245 whole entry): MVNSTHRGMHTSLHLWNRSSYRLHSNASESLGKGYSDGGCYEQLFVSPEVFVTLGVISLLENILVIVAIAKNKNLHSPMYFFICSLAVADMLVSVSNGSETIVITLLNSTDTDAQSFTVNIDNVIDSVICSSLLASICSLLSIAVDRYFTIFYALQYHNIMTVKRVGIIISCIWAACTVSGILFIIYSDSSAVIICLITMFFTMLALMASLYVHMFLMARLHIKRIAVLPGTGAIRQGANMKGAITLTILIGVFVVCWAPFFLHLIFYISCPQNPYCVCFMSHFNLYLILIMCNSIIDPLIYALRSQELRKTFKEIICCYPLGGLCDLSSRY

On to `O=C1[C@@H](Cc2n[nH]c3ccccc23)C(=O)N(c2ccccc2)C=CN1CC(=O)N1CCCCc2ccccc21`, for which the EC50 was 100 nM in assay [1] and 1.58 nM in assay [3]. For the same molecule, the Activity in assay [2] worked out at 27; in assay [4], 86%.
`CC(C)N(C(=O)CN1C=CN(c2ccccc2)C(=O)C(Cc2n[nH]c3ccccc23)C1=O)c1ccc(O)cc1` (single isomer, unassigned; form 2) [listing 1 of 2 here]: the Activity in assay [4] worked out at 16%. This molecule also displayed an Efficacy in assay [5] of 5%.
For `COc1ccc(N(C(=O)CN2C=CN(Cc3ccccc3)C(=O)C(Cc3n[nH]c4ccccc34)C2=O)C(C)C)cc1` (racemic), in assay [1], the pEC50 was below 4.52. For the same molecule, the EC50 in assay [3] was 794 nM. The Activity in assay [4] was determined as 59%. The same molecule registered an Efficacy in assay [5] of 6%.
For the molecule `CC(C)N(C(=O)CN1C=CN(c2ccccc2)C(=O)C(Cc2n[nH]c3ccccc23)C1=O)c1ccc(F)cc1` (racemic), the EC50 in assay [1] was 282 nM. For the same molecule, the Activity worked out at 22 in assay [2] and 54% in assay [4].
Take `CC(C)N(C(=O)CN1C=CN(c2ccccc2)C(=O)C(Cc2n[nH]c3cc(F)ccc23)C1=O)c1ccccc1` (racemic): the EC50 in assay [1] was 537 nM; in assay [3], 186 nM. For the same molecule, the Activity amounted to 19 in assay [2] and 51% in assay [4].
The matching figures for `CC(C)N(C(=O)CN1C=CN(c2ccccc2)C(=O)[C@H](Cc2n[nH]c3ccccc23)C1=O)c1ccccc1`: 1070 nM, 295 nM, 26 and 54%.
Consider `CC(C)N(C(=O)CN1C=CN(c2ccccc2)C(=O)C(Cc2n[nH]c3ccccc23)C1=O)c1ccc(O)cc1` (single isomer, unassigned; form 1) [listing 1 of 2 here], for which the Activity worked out at 44 in assay [2] and 79% in assay [4].
Turning to `O=C1[C@H](Cc2n[nH]c3ccccc23)C(=O)N(c2ccccc2)C=CN1CC(=O)N1CCCCc2ccccc21`, the EC50 in assay [1] is 794 nM; in assay [3], 61.7 nM. The Activity worked out at 20 in assay [2] and 76% in assay [4].
As to `COc1ccc(N(C(=O)CN2C=CN(c3cccnc3)C(=O)C(Cc3n[nH]c4cc(F)ccc34)C2=O)C(C)C)cc1` (racemic), the EC50 was 661 nM in assay [1] and 12.6 nM in assay [3]. Besides, the values for the Activity in assay [2] and in assay [4] were 31 and 65%, respectively.
Consider `COc1ccc(N(C(=O)CN2C=CN(C3CCCCC3)C(=O)C(Cc3ccccc3)C2=O)C(C)C)cc1` (racemic), for which the pEC50 in assay [1] and in assay [3] was below 4.52 each time. For the same molecule, the Efficacy in assay [5] and in assay [6] was 0% in each case.
On to `COc1ccc(N(C(=O)CN2C=CN(c3ccccc3)C(=O)C(Cc3nn(C)c4ccccc34)C2=O)C(C)C)cc1` (racemic), for which the pEC50 in assay [1] and in assay [3] was below 4.52 throughout. For the same molecule, the Efficacy in assay [5] was 5%; in assay [6], 6%.
For `CCn1nc(CC2C(=O)N(CC(=O)N(c3ccc(OC)cc3)C(C)C)C=CN(c3ccccc3)C2=O)c2ccccc21` (racemic), the negative-log EC50 (pEC50) in assay [1] and in assay [3] was below 4.52 in each case. Further, the Efficacy came to 5% in assay [5] and 2% in assay [6].
As to `COc1ccc(N(C(=O)CN2C=CN(c3ccccc3)C(=O)C(Cc3n[nH]c4cc(F)ccc34)C2=O)C(C)C)cc1` (racemic), the EC50 in assay [1] is 355 nM. Besides, the Activity in assay [2] worked out at 39; in assay [4], 83%.
As for `CC(C)N(C(=O)CN1C=CN(c2ccccc2)C(=O)C(Cc2n[nH]c3ccccc23)C1=O)c1ccc(O)cc1` (single isomer, unassigned; form 1) [listing 2 of 2 here], the EC50 in assay [1] was 1000 nM.
As for `COc1ccc(N(C(=O)CN2C=CN(c3cccnc3)C(=O)C(Cc3n[nH]c4ccccc34)C2=O)C(C)C)cc1` (racemic), the EC50 was 2880 nM in assay [1] and 178 nM in assay [3]. The Activity in assay [2] is 31; in assay [4], 60%.
`COc1ccc(N(C(=O)CN2C=CN(c3ccccc3)C(=O)[C@@H](Cc3n[nH]c4ccccc34)C2=O)C(C)C)cc1`: in assay [1], the pEC50 was below 4.52. Also, the EC50 in assay [3] was 1550 nM. The Efficacy in assay [5] turned out to be 14%.
For the molecule `CC(C)N(C(=O)CN1C=CN(c2ccccc2)C(=O)C(Cc2n[nH]c3ccccc23)C1=O)c1ccc(O)cc1` (single isomer, unassigned; form 2) [listing 2 of 2 here], the pEC50 in assay [1] is below 4.52. Besides, the EC50 in assay [3] is 52.5 nM.
`CC(C)N(C(=O)CN1C=CN(c2ccccc2)C(=O)C(Cc2n[nH]c3ccccc23)C1=O)c1ccccc1` (racemic): the EC50 is 3240 nM in assay [1] and 708 nM in assay [3]. Moreover, the Activity came to 22 in assay [2] and 42% in assay [4].
As for `CC(C)N(C(=O)CN1C=CN(c2ccccc2)C(=O)C(Cc2n[nH]c3ccccc23)C1=O)c1ccc(N2CCOCC2)cc1` (racemic), in assay [1], the pEC50 is below 4.52. Besides, the EC50 in assay [3] is 832 nM. Besides, the Activity in assay [4] amounted to 22%. Further, in assay [5], the Efficacy turned out to be 3%.
Consider `COc1ccc(N(C(=O)CN2C=CN(c3ccccc3)C(=O)C(Cc3n[nH]c4ccccc34)(OC)C2=O)C(C)C)cc1` (racemic), for which the EC50 is 166 nM in assay [1] and 1380 nM in assay [3]. Moreover, the Activity in assay [2] was 74; in assay [4], 58%.
With `CC(C)N(C(=O)CN1C=CN(c2ccccc2)C(=O)C(Cc2n[nH]c3ccccc23)C1=O)c1ccc(OC(F)(F)F)cc1` (racemic), in assay [1], the EC50 is 151 nM. The Activity came to 78 in assay [2] and 91% in assay [4].
The matching figures for `O=C1C(Cc2n[nH]c3ccccc23)C(=O)N(c2ccccc2)C=CN1CC(=O)N1CCCCc2ccccc21` (racemic): 324 nM, 17 and 61%.
Turning to `CC(C)N(C(=O)CN1C=CN(C)C(=O)C(Cc2n[nH]c3cc(F)ccc23)C1=O)c1ccc(F)cc1` (racemic), in assay [1], the pEC50 was below 4.52. For the same molecule, in assay [3], the EC50 is 3720 nM. The molecule further returned an Activity in assay [4] of 62%. The Efficacy in assay [5] stood at 5%.
For the molecule `COC1(Cc2n[nH]c3ccccc23)C(=O)N(CC(=O)N(c2ccc(F)cc2)C(C)C)C=CN(c2ccccc2)C1=O` (racemic), the EC50 in assay [1] is 44.7 nM; in assay [3], 2950 nM. The values for the Activity in assay [2] and in assay [4] were 52 and 33%, respectively.
For `CC(C)N(C(=O)CN1C=CN(c2ccccc2)C(=O)[C@H](Cc2n[nH]c3cc(F)ccc23)C1=O)c1ccccc1`, the figures for the EC50 in assay [1] and in assay [3] were 1260 nM and 35.5 nM, respectively. The Activity in assay [2] amounted to 23; in assay [4], 79%.
Take `CC(C)N(C(=O)CN1C=CN(c2ccccc2)C(=O)C(Cc2n[nH]c3cc(F)ccc23)C1=O)c1ccc(F)cc1` (racemic): the EC50 in assay [1] was 178 nM. The Activity in assay [2] is 19; in assay [4], 53%.
Take `COc1ccc(N(C(=O)CN2C=CN(c3ccccc3)C(=O)C(Cc3cc[nH]n3)(Cc3n[nH]c4ccccc34)C2=O)C(C)C)cc1` (racemic): the EC50 in assay [1] is 1050 nM; in assay [3], 398 nM. For the same molecule, the figures for the Activity in assay [2] and in assay [4] were 16 and 30%, respectively.
`CC(C)N(C(=O)CN1C=CN(c2ccccc2)C(=O)C(Cc2n[nH]c3ccccc23)C1=O)c1ccc(O)cc1` (racemic) [listing 1 of 2 here]: the Activity in assay [2] amounted to 30; in assay [4], 54%.
Consider `CC(C)N(C(=O)CN1C=CN(c2ccccc2)C(=O)C(Cc2n[nH]c3ccccc23)C1=O)c1ccc(O)cc1` (racemic) [listing 2 of 2 here], for which the EC50 in assay [1] was 1000 nM; in assay [3], 550 nM.

What is called pEC50 is the EC50 on a negative log10 scale, so that one unit is a factor of ten.
